Values after ≈ are worked out from the molar mass of the structure shown. Active and inactive are the calls of the source.
Experiments:
[1] = tested on: Chlamydia trachomatis; experiment: Antibacterial activity against Chlamydia trachomatis infected in human HeLa 229 cells after 35 hrs by fluorescence microscopy; format: functional
In short: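 HeLa 229 monolayers infected with C. trachomatis serovar L2, MOI 0.3; compounds diluted in RPMI 1640 with 10% FCS, 2 mM L-glutamine, 8 µg/mL gentamicin (DMSO final 1%) added 1 h post-infection at 50, 25, 12.5, 6.25, 3.13 µM. 35 h at 37 °C, 5% CO2; methanol fixation, immunostaining, fluorescence microscopy at 200×. MIC = lowest concentration with no intracellular inclusions; duplicates, ≥3 occasions.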

[2] = tested on: Yersinia pseudotuberculosis YPIII; experiment: Inhibition of T3S in Yersinia pseudotuberculosis YPIII expressing yopE-luxAB at 25 uM after 3 hrs by luciferase reporter gene assay
In short: (§1)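 Strain YPIII pIB102 (yopE-luxAB) grown overnight at room temperature in BHI with 5 mM EGTA and 20 mM MgCl2 (calcium depletion), adjusted to OD600 0.088–0.095. Compound added from DMSO at 1.56–200 µM final (eight concentrations). Shaken 1 h at room temperature, then 2 h at 37 °C. Decanal added and light emission read immediately. Triplicates, repeated at least three times.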

[3] = Cytotoxicity against human HeLa 229 cells assessed as cell viability at 25 uM after 28 hrs using resazurin staining by fluorescence microscopy; format: cell-based; details: read-out: Activity
In short: (§2)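 HeLa 229 viability measured at 50 and 25 µM using resazurin added 4 h before read-out; cell-free wells with medium plus compound exclude chemical reduction of resazurin. Scored relative to DMSO control, plus microscopic scoring; non-toxic defined as at least 70% viability versus control. Triplicates, repeated at least three times.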

[4] = tested on: Yersinia pseudotuberculosis YPIII; experiment: Inhibition of T3S in Yersinia pseudotuberculosis YPIII expressing yopE-luxAB at 3.13 uM after 3 hrs by luciferase reporter gene assay; in short: as §1
[5] = tested on: Yersinia pseudotuberculosis YPIII; experiment: Inhibition of T3S in Yersinia pseudotuberculosis YPIII expressing yopE-luxAB at 50 uM after 3 hrs by luciferase reporter gene assay; in short: as §1
[6] = tested on: Yersinia pseudotuberculosis YPIII; experiment: Inhibition of T3S in Yersinia pseudotuberculosis YPIII expressing yopE-luxAB at 100 uM after 3 hrs by luciferase reporter gene assay; in short: as §1
[7] = tested on: Yersinia pseudotuberculosis; experiment: Antibacterial activity against Yersinia pseudotuberculosis expressing pIB102 at 50 uM after 23 hrs by broth dilution assay; format: functional, organism-based
In short: (§3)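 Wild-type pIB102 grown overnight in LB at room temperature, diluted to OD600 = 0.1 in LB with 2.5 mM CaCl2. Compound added from DMSO stock to final 50 and 100 µM. Incubated at 37 °C with absorbance at 595 nm read over 23 h.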

[8] = tested on: Escherichia coli; experiment: Antibacterial activity against Escherichia coli DH5[alpha] at 100 uM after 23 hrs by broth dilution assay; format: functional, organism-based
In short: (§4)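 Overnight LB culture of E. coli DH5α grown at 37 °C, diluted to OD600 0.1 in LB with 2.5 mM CaCl2; compound added from DMSO stock to final 50 or 100 µM. Incubated at 37 °C with absorbance at 595 nm followed over 23 h.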

[9] = tested on: Yersinia pseudotuberculosis YPIII; experiment: Inhibition of T3S in Yersinia pseudotuberculosis YPIII expressing yopE-luxAB at 12.5 uM after 3 hrs by luciferase reporter gene assay; in short: as §1
[10] = tested on: Yersinia pseudotuberculosis YPIII; experiment: Inhibition of T3S in Yersinia pseudotuberculosis YPIII expressing yopE-luxAB at 1.56 uM after 3 hrs by luciferase reporter gene assay; in short: as §1
[11] = tested on: Yersinia pseudotuberculosis YPIII; experiment: Inhibition of T3S in Yersinia pseudotuberculosis YPIII expressing yopE-luxAB at 6.25 uM after 3 hrs by luciferase reporter gene assay; in short: as §1
[12] = tested on: Escherichia coli; experiment: Antibacterial activity against Escherichia coli DH5[alpha] at 50 uM after 23 hrs by broth dilution assay; format: functional, organism-based; in short: as §4
[13] = tested on: Yersinia pseudotuberculosis; experiment: Antibacterial activity against Yersinia pseudotuberculosis expressing pIB102 at 100 uM after 23 hrs by broth dilution assay; format: functional, organism-based; in short: as §3
[14] = Cytotoxicity against human HeLa 229 cells assessed as cell viability at 50 uM after 28 hrs using resazurin staining by fluorescence microscopy; format: cell-based; details: read-out: Activity; in short: as §2
[15] = tested on: Yersinia pseudotuberculosis YPIII; experiment: Inhibition of T3S in Yersinia pseudotuberculosis YPIII expressing yopE-luxAB at 200 uM after 3 hrs by luciferase reporter gene assay; in short: as §1
[16] = biological target: Tyrosine-protein phosphatase YopH (Yersinia pseudotuberculosis serotype I (strain IP32953)) (UniProt P08538); experiment: Inhibition of YopH in Yersinia pseudotuberculosis YPIII expressing yopE-luxAB treated 3 hrs before substrate addition measured after 15 mins by microplate reader
Chain of Tyrosine-protein phosphatase YopH (Yersinia pseudotuberculosis serotype I (strain IP32953)) (P08538 whole entry): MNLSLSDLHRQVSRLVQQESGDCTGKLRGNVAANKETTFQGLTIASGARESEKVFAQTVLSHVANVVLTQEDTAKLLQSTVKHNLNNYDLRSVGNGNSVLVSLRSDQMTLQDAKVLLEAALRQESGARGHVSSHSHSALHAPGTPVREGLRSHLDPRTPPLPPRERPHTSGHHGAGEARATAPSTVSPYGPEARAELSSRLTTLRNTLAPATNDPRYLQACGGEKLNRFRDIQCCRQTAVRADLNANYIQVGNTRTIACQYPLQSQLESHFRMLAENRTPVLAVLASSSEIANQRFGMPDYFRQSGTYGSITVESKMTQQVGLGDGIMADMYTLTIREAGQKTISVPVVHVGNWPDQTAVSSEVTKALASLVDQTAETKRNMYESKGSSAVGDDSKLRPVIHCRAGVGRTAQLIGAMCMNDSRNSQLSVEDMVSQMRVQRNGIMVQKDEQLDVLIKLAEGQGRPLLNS
In short: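 Same calcium-depleted YPIII pIB102 cultures and compound exposure (1 h room temperature, then 2 h 37 °C). An aliquot of the bacterial suspension was mixed with 25 mM p-nitrophenyl phosphate, 40 mM MES pH 5.0, 1.6 mM DTT. Incubated 15 min at 37 °C, quenched with 1 M NaOH, absorbance read at 405 nm. Triplicates, repeated at least three times.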

[17] = tested on: J774; experiment: Cytotoxicity against mouse J774 cells at 25 to 100 uM after 14 hrs using calcein AM staining by fluorescence microscopy; format: cell-based; details: j774, 14 h
In short: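 J774A macrophages (4×10⁴/well, DMEM with 10% FCS, gentamicin 3 µg/mL, 24 h at 37 °C, 5% CO2) washed with PBS, then given fresh DMEM with compound plus bacteria (OD600 0.002), final 25, 50, 100 µM, DMSO below 0.5%. ETEC grown overnight in LB at 37 °C, diluted and grown 3 h. 14 h at 37 °C, 5% CO2; CalceinAM 40 min, fluorescence 485/535 nm, confirmed by microscopy; uninfected cells = 100% viability; gentamicin 5 µg/mL rescue control.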

[18] = tested on: Yersinia pseudotuberculosis; experiment: Antibacterial activity against Yersinia pseudotuberculosis expressing pIB102 infected in mouse J774 cells assessed as inhibition of bacteria-induced cell death at 50 uM after 14 hrs using calcein AM staining by fluorescence microscopy; format: functional, organism-based
In short: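 J774A macrophages (4 × 10^4 cells/well) grown 24 h in DMEM/10% FCS/gentamicin. Wild-type pIB102 grown in LB plus kanamycin overnight at room temperature, diluted 1/10 in DMEM, shaken 1 h at room temperature then 2 h at 37 °C. Added at OD600 = 0.002 with compound (25, 50, 100 µM final; DMSO <0.5%). Incubated 14 h, 37 °C, 5% CO2. CalceinAM 40 min, fluorescence 485/535 nm; uninfected cells = 100% viability.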

SMILES | MIC [1] | inhibition [2] [%] | viability at 28 h, 25 µM [3] [%] | inhibition [4] [%] | inhibition [5] [%] | inhibition [6] [%] | Activity [7] | Activity [8] | inhibition [9] [%] | inhibition [10] [%] | inhibition [11] [%] | Activity [12] | Activity [13] | viability at 28 h, 50 µM [14] [%] | inhibition [15] [%] | inhibition [16] | Activity [17] | inhibition [18]
O=C(N/N=C/c1cc(Br)ccc1O)c1ccccc1Cl | 50 µM (≈ 17.7 µg/mL) | 11 | 77 | 10 | 38 | 58 | inactive | inactive | 13 | 10 | 10 | inactive | inactive | 60 | 61 |  |  | 
COc1cccc(C(=O)N/N=C/c2cc(Br)ccc2O)c1 | 25 µM (≈ 8.73 µg/mL) | 22 | 73 | 15 | 44 | 71 | inactive | inactive | 15 | 6 | 8 | inactive | inactive | 65 | 77 |  |  | 
COc1cc(Br)cc(/C=N/NC(=O)Cc2ccccc2)c1O | inactive | 9 | 58 | 18 | 22 | 57 | inactive | inactive | 15 | 10 | 12 | inactive | inactive | 33 | 65 |  |  | 
COc1ccc(Br)c(/C=N/NC(=O)c2ccncc2)c1O |  | 27 |  | 9 | 54 | 77 | inactive | inactive | 18 |  | 18 | inactive | inactive |  | 35 | inactive |  | 
NC(=O)C(=O)N/N=C/c1c(O)cc(O)cc1O |  | 26 |  | 5 | 51 | 63 | inactive | inactive | 17 | -1 | 17 | inactive | inactive |  | 64 | inactive |  | 
Cc1ccc(C(=O)N/N=C/c2cc(C(C)(C)C)ccc2O)cc1 | 50 µM (≈ 15.5 µg/mL) | 20 | 80 | 6 | 17 | 24 | inactive | inactive | 18 | 13 | 14 | inactive | inactive | 79 | 25 |  |  | 
O=C(N/N=C/c1cccc(F)c1O)c1ccc([N+](=O)[O-])cc1 | 50 µM (≈ 15.2 µg/mL) | 19 | 75 | 7 | 28 | 20 | inactive | inactive | 4 | 1 | 2 | inactive | inactive | 72 | 59 |  |  | 
CCN(CC)c1ccc(/C=N/NC(=O)c2ccc(OC)c(OC)c2)c(O)c1 |  | 44 |  | 14 | 66 | 66 | inactive | inactive | 29 |  | 14 | inactive | inactive |  | 56 | inactive |  | 
O=C(Cc1ccccc1)N/N=C/c1cc(Br)ccc1O | 50 µM (≈ 16.7 µg/mL) | 15 | 75 | 4 | 26 | 39 | inactive | inactive | 7 | 15 | 10 | inactive | inactive | 74 | 50 |  |  | 
O=C(N/N=C/c1cc(Br)ccc1O)c1ccncc1 |  | 43 |  | 14 | 87 | 95 | inactive | inactive | 24 | -8 | 13 | inactive | inactive |  | 98 |  | Non-toxic | Active
COc1cc(C(=O)N/N=C/c2ccc(O)c(O)c2O)cc(OC)c1OC |  | 31 |  | 11 | 50 | 58 | inactive | inactive | 19 | -10 | 14 | inactive | inactive |  | 62 | inactive |  | 
O=C(N/N=C/c1ccc(Cl)cc1O)c1ccncc1 | inactive | 27 | 72 | -1 | 84 | 96 | inactive | inactive | 4 | 5 | 3 | inactive | inactive | 67 | 95 |  |  | 
CC(C)(C)c1ccc(O)c(/C=N/NC(=O)Cc2ccccc2)c1 | inactive | 10 | 83 | 13 | 26 | 20 | inactive | inactive | 4 | 9 | 9 | inactive | inactive | 79 | 25 |  |  | 

— ChEMBL document CHEMBL1156948, “Statistical molecular design of a focused salicylidene acylhydrazide library and multivariate QSAR of inhibition of type III secretion in the Gram-negative bacterium Yersinia” (Bioorg Med Chem, 2010)
